Consider 17 compounds from ChEMBL document CHEMBL3576814, “N (1)-Fluoroalkyltryptophan Analogues: Synthesis and in vitro Study as Potential Substrates for Indoleamine 2,3-Dioxygenase” (ACS Med Chem Lett, 2015).

Each structure is given as a SMILES string.

In series [1] the target is Indoleamine 2,3-dioxygenase 1 (Homo sapiens) (UniProt P14902). The experiment in a line: Activity of recombinant human IDO assessed as retention time treated with L-Trp by HPLC analysis. In short, it runs like this: (§1)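 rhIDO incubation mixtures analysed by HPLC or UPLC, eluting with CH3CN/10 mM ammonium acetate 10/90 or 5/95 (v/v) at 0.7 mL/min. UV detection uses 221 and 284 nm for substrates and 321 or 360 nm for products. Product peaks are collected for mass spectrometry.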
Chain of Indoleamine 2,3-dioxygenase 1 (Homo sapiens) (P14902 whole entry, looked up): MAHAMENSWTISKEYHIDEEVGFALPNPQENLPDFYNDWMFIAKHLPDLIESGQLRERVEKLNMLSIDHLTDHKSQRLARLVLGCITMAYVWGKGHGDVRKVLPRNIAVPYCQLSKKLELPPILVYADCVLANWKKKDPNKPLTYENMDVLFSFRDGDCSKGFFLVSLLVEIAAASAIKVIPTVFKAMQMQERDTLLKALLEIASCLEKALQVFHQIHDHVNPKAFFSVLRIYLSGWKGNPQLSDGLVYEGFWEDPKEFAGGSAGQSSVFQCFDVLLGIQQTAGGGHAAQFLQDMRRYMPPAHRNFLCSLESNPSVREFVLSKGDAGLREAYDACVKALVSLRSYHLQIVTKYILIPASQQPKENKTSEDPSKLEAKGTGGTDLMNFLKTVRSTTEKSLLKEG

The target of series [2] is Tryptophan 2,3-dioxygenase (Homo sapiens) (UniProt P48775). In words: Activity of 1 uM recombinant human TDO assessed as substrate consumption at 100 uM at 37 degC at pH 7.5 after 1 hr by HPLC with fluorescence detection method. Put shortly: (§2)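 Recombinant human TDO (1 or 10 μM enzyme) incubated with substrate at 100 μM, 37 °C, pH 7.5, for 1 h. Perchloric acid is then added and the mixture analysed by HPLC with fluorescence detection. Read-out is percentage of substrate consumed.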
Chain of Tryptophan 2,3-dioxygenase (Homo sapiens) (P48775 whole entry, looked up): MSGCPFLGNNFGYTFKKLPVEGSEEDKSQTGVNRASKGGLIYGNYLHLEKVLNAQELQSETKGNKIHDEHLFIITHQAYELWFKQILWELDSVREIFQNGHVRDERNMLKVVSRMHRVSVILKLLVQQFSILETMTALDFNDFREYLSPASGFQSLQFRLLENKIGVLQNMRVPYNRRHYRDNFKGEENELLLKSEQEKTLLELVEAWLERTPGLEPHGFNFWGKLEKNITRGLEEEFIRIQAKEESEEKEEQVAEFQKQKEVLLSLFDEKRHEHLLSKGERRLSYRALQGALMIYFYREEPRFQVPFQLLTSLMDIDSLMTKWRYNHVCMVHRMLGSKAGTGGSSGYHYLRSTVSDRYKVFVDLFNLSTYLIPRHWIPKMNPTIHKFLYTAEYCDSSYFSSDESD

A short description of series [3]: Retention time of the compound by HPLC analysis. Format: physicochemical. Put shortly: as §1
In series [4] the target is Tryptophan 2,3-dioxygenase (Homo sapiens) (UniProt P48775). In words: Activity of 10 uM recombinant human TDO assessed as substrate consumption at 100 uM at 37 degC at pH 7.5 after 1 hr by HPLC with fluorescence detection method. In short, it runs like this: as §2
For series [5], the target named is Indoleamine 2,3-dioxygenase 1 (Homo sapiens) (UniProt P14902). The experiment in a line: Activity of recombinant human IDO assessed as retention time treated with 1-FETrp by HPLC analysis. In short, it runs like this:
as §1

Series [6] shares this target. In words: Activity of recombinant human IDO assessed as retention time treated with 5-HO-L-Trp by HPLC analysis. In short, it runs like this:
as §1

Series [7] shares this target. In words: Activity of recombinant human IDO assessed as retention time treated with 1-Me-L-Trp by HPLC analysis. Put shortly:
as §1

`Nc1ccccc1C(=O)C[C@H](N)C(=O)O`: in series [1], the Retention time worked out at 4.5 min. Turning to `N[C@@H](Cc1c[nH]c2ccc(O)cc12)C(=O)O` [OXITRIPTAN], the values for the Activity in series [2] and in series [4] were 0% and 14%, respectively. Further, the Retention_time in series [3] worked out at 5.1 min. On to `NCCc1c[nH]c2ccccc12` [TRYPTAMINE], for which the Retention_time in series [3] was 9 min. In turn, `CC(C)(C)OC(=O)N[C@@H](Cc1c[nH]c2ccccc12)C(=O)O` showed a Retention_time in series [3] of 5.9 min. For `CC(N)Cc1c[nH]c2ccccc12` (stereo not given), the Retention_time in series [3] is 11.1 min. On to `CC(N)(Cc1c[nH]c2ccccc12)C(=O)O` (stereo not given), for which the Retention_time in series [3] was found to be 7 min. Same read-out and setting: as for `N[C@@H](Cc1cn(Cc2cn(CCF)nn2)c2ccccc12)C(=O)O`, the figure is 16.4 min. Turning to `NC(CC(=O)c1ccccc1N(C=O)CCF)C(=O)O` (stereo not given), the Retention time in series [5] is 5 min. As to `NC(Cc1cn(CCF)c2ccccc12)C(=O)O` (racemic), the Activity in series [2] is 0%; in series [4], 2%. Besides, the Retention_time in series [3] is listed as 9.2 min.

As for `Cn1cc(C[C@H](N)C(=O)O)c2ccccc21` [(L)-1-METHYLTRYPTOPHAN], the figures for the Activity in series [2] and in series [4] were 0% and 3%, respectively. Also, the Retention_time in series [3] is reported as 9.4 min. `Nc1ccc(O)cc1C(=O)C[C@H](N)C(=O)O`: the Retention time in series [6] worked out at 3.9 min.

For `CN(C=O)c1ccccc1C(=O)C[C@H](N)C(=O)O`, the Retention time in series [7] is 4.5 min. The compound `CC(=O)N[C@@H](Cc1c[nH]c2ccccc12)C(=O)O` [ACETYLTRYPTOPHAN] came in with a Retention_time in series [3] of 7 min.

As to `NC(CC(=O)c1ccccc1NCCF)C(=O)O` (stereo not given), the Retention time in series [5] turned out to be 7.9 min.

For the compound `CNc1ccccc1C(=O)C[C@H](N)C(=O)O`, the Retention time in series [7] is 7.4 min. For the compound `N[C@@H](Cc1c[nH]c2ccccc12)C(=O)O` [TRYPTOPHAN], the figures for the Activity in series [2] and in series [4] were 67% and 100%, respectively. In series [3], this compound came in with a Retention_time of 5.4 min. With `N[C@@H](CC(=O)c1ccccc1NC=O)C(=O)O`, the Retention time in series [1] came out at 4.3 min.
